A word on the Kd: it is a measure of binding affinity in units of concentration. Lower therefore signals tighter binding. What is called stoichiometry N is the number of molecules, sites or subunits per partner or assembly.

The values that follow come from PMC3190987 (The Journal of Biological Chemistry, 2011).

Read-outs that look alike come from different tables or passages of the source.

Data set [1] in a line: CD spectra of peptides in isolation. The class given is physicochemical. The following applies: for helicity in isolation: peptide in isolation, from θ222, 20 °C. In short, it runs like this:
(§1)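 CD spectra of homodimeric or c-Jun heterodimeric samples, 150 μM total peptide, 10 mM potassium phosphate, 100 mM KF, pH 7, 1-mm cell. Scans 300–190 nm at 20 °C (pre- and post-melt) and at −8 °C. Converted to molar residue ellipticity, giving θ222/θ208. Fraction helicity taken from θ222 with k = 2.4 and T = 293 K.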

In a further data set the test system is c-Jun-DHFR2. The data set can be described thus: Growth competition under PCA conditions. The class given is cell-based, Escherichia coli. The following applies: M9 minimal media with trimethoprim and IPTG; A600 hourly, in duplicate. In short, it runs like this: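 Split murine DHFR complementation in E. coli: library peptide fused to DHFR fragment 1, c-Jun to fragment 2, both lac-driven. Strains came from single colonies on PCA plates with sequence-verified plasmids. Growth rates were monitored under selection in M9 minimal medium with ampicillin, chloramphenicol, kanamycin, trimethoprim and IPTG (1 mM induction).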

Data set [2] has as its target T1, c-Jun (Homo sapiens, UniProt P05412, S292Y).
T1 sequence (P05412 with tags, fused parts or gaps S292Y): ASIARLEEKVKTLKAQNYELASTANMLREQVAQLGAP
The data set can be described thus: CD spectra of heterodimeric complexes with c-Jun. The following applies: for θ222/θ208 (20 °C) / Fraction helical (fH): heterodimer with c-Jun; for θ222/θ208 (20 °C): CD, 150 μM total peptide, pH 7, 20 °C; for Fraction helical (fH): from θ222, 20 °C. In a few lines: as §1

The target in data set [3] is T1, c-Jun. Briefly: Isothermal titration calorimetry. In kind it is binding. The following applies: for ΔH / ΔGbind (ITC) / TΔS (ΔH − ΔG): ITC, 20 °C; for ΔH: pH 7, one-site model; for ΔGbind (ITC): calculated by Equation 4; for TΔS (ΔH − ΔG): calculated from ΔH and ΔGbind. In a few lines: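 VP-ITC at 20 °C in 10 mM potassium phosphate, 100 mM KF, pH 7. Syringe peptide at 175–250 μM was injected 25 × 5 μl into cell peptide at 10–40 μM; syringe and cell partners were also swapped. Each run was done at least twice. Isotherms fitted to a 1:1 one-site model for Kd and ΔH. ΔG calculated at 293.15 K; TΔS from ΔH and ΔG.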

Data set [4] concerns the target T1, c-Jun. The following applies: heterodimer with c-Jun; cited from earlier work.
Data set [5] deals with T1, c-Jun. Briefly: CD dimer exchange experiment. The class given is binding. The following applies: CD spectra, total peptide 150 μM. In short, it runs like this:
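Equilibrium mixing followed by CD in 10 mM potassium phosphate, 100 mM KF, pH 7. Spectra recorded for the c-Fos homodimer and for the test peptide–c-Jun heterodimer, each at 150 μM total peptide. Equal volumes of the two solutions were then mixed, keeping the final total peptide at 150 μM, and the spectrum was re-recorded.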

Data set [6] is described as follows: Thermal melts followed by CD at 222 nm, homodimers. In kind it is physicochemical. The following applies: homodimer; CD 222 nm, 150 μM total peptide, pH 7. In a few lines: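 CD thermal denaturation at 222 nm, 150 μM total peptide, 10 mM potassium phosphate, 100 mM KF, pH 7. Started at −8 °C and stepped in 1 °C increments with a 30 s hold, signal averaged over 4 s per point. Tm obtained by least-squares fit to a two-state model (modified Gibbs-Helmholtz).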

The target in data set [7] is c-Jun (37-residue leucine zipper peptide). The data set can be described thus: CD thermal denaturation.
The target is the same in data set [8]. The data set can be described thus: ITC. Background: In ITC the heat of successive injections is recorded.
For data set [9] the following is noted: homodimer; cited from earlier work.

In data set [1], “ASLDELQAEIEQLEERNYALRKEIEDLQKQLEKLGAP [FosW]” registered a helicity in isolation of 43.7%. Also, the “affinity for c-Jun by E. coli growth rate” value (“affinity for c-Jun” for short) in the data set with c-Jun-DHFR2 was “much improved affinity over c-Fos”. Also, on c-Jun [2], the “θ222/θ208 (20 °C)” value was determined as 1.0 and the “Fraction helical (fH)” value is 35.8%. Besides, at c-Jun [3], the ΔH is -10.6 ± 0.2 kcal/mol, the “ΔGbind (ITC)” value was -9.9 ± 0.1 kcal/mol and the “TΔS (ΔH − ΔG)” value is -0.7 ± 0.2 kcal/mol.

As for “ASTDTLQAETDQLEDEKYALQTEIANLLKEKEKLGAP [c-Fos]”, in the data set on c-Jun-DHFR2, the “affinity for c-Jun” value is on record as “lower affinity interaction”. Besides, at c-Jun [2], the “θ222/θ208 (20 °C)” value worked out at 0.75 and the “Fraction helical (fH)” value came out at 3.6%. In addition, the Tm on c-Jun [4] is 16 °C. Moreover, at c-Jun [3], the ΔH is -0.8 ± 0.4 kcal/mol, the “ΔGbind (ITC)” value is -6.1 ± 0.4 kcal/mol and the “TΔS (ΔH − ΔG)” value is listed as 5.3 ± 0.5 kcal/mol.

Take “ASLDELQREIEQLEELNYALQKEIEDLQKQGAP [4hFosW]”: in data set [1], the “gain in helicity in isolation relative to FosW” value was approximately 7% and the helicity in isolation is 50.6%. Besides, in data set [1] (homodimeric complex, 20 °C), the “magnitude of the CD peak at 222 nm” value was “approximately −87 millidegrees”. Moreover, in data set [1] (peptide in isolation (homodimeric)), the “ratio θ222/θ208” value was approximately 1.0. Besides, the “affinity for c-Jun” value in the data set on c-Jun-DHFR2 was “much improved affinity over c-Fos”. Moreover, at c-Jun [2], the “θ222/θ208 (20 °C)” value is 0.99 and the “Fraction helical (fH)” value was found to be 60.4%. In addition, at c-Jun [2] (heterodimeric complex with c-Jun, 20 °C), the “magnitude of the CD peak at 222 nm” value is “approximately −112 millidegrees”. Further, the “gain in helicity of complex with c-Jun over c-Jun-FosW” value at c-Jun [2] (measured helicity by CD) is reported as approximately 25%. At c-Jun [5], the “specificity for c-Jun in the presence of c-Fos” value is recorded as “specific for c-Jun in the presence of c-Fos”. For the same molecule, on c-Jun [3] (ITC free energy of binding), the “loss of stability of complex with c-Jun relative to c-Jun-FosW” value is “around 1 kcal/mol”. In addition, on c-Jun [3], the ΔH was -14.1 ± 0.2 kcal/mol, the “ΔGbind (ITC)” value is -8.8 ± 0.1 kcal/mol and the “TΔS (ΔH − ΔG)” value was -5.3 ± 0.2 kcal/mol. For the same molecule, the Tm in data set [6] stood at 36 °C.

In [7], “c-Fos (37-residue leucine zipper peptide)” yielded a Kd of 26600 nM. The Ka in data set [8] worked out at 38000 M⁻¹.

As to “ASIARLEEKVKTLKAQNYELASTANMLREQVAQLGAP [c-Jun]”, in data set [9], the Tm was 24 °C.

On to Ac-ASLDELQREIEQLEELNYALQKEIEDLQKQGAP-NH2 [4hFosW], for which, in [7], the Kd is 487 nM and the Tm came out at 49 °C. For the same molecule, in data set [8], the Ka came out at 2.1e+06 M⁻¹, the dH is -14.1 kcal/mol and the stoichiometry N worked out at 1.05.

Consider Ac-ASLDELQAEIEQLEERNYALRKEIEDLQKQLEKLGAP-NH2 [FosW], for which, in data set [7], the Kd was determined as 45 nM and the Tm came to 63 °C. Further, in data set [8], the Ka turned out to be 2.2e+07 M⁻¹, the dH is -10.6 kcal/mol and the stoichiometry N was found to be 0.65.
